≈ marks a conversion by molar mass, not a printed value.
How the values were obtained:
Bacillus subtilis = test: Antibacterial activity against 10^8 CFU/mL Bacillus subtilis MTCC 441 by broth microdilution method; assay type: functional
How it was run: (§1)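 MTCC bacterial strains from IMTECH Chandigarh were grown in Mueller-Hinton broth, which was also used to dilute the compounds. Inoculum was turbidity-adjusted to 10⁸ CFU/mL, and DMSO served as diluent. Compounds from a 2000 stock were screened first at 500, 250 and 125; actives were retested in a second dilution series. Tubes were incubated overnight at 37 °C, and MIC was the lowest concentration with no visible growth. Clear tubes were subcultured overnight at 37 °C to tell bacteriostatic from bactericidal.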

Klebsiella pneumoniae = test: Antibacterial activity against 10^8 CFU/mL Klebsiella pneumoniae MTCC 109 by broth microdilution method; assay type: functional; how it was run: as §1
Pseudomonas aeruginosa = test: Antibacterial activity against 10^8 CFU/mL Pseudomonas aeruginosa MTCC 1688 by broth microdilution method; assay type: functional; how it was run: as §1
Salmonella typhi = test: Antibacterial activity against 10^8 CFU/mL Salmonella typhi MTCC 98 by broth microdilution method; assay type: functional, Salmonella enterica subsp. enterica serovar Typhi; details: Salmonella enterica
How it was run: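 Broth microdilution in Mueller-Hinton broth with MTCC strains, inoculum adjusted by turbidity to 10⁸ CFU/mL. Compounds were diluted from DMSO. Primary screen used 500, 250 and 125 concentrations, and actives were serially diluted further. Tubes were incubated overnight at 37 °C. MIC was the lowest concentration with no visible growth. Clear tubes were subcultured overnight at 37 °C to judge bacteriostatic versus bactericidal.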

Escherichia coli = test: Antibacterial activity against 10^8 CFU/mL Escherichia coli MTCC 443 by broth microdilution method; assay type: functional; how it was run: as §1
Staphylococcus aureus = test: Antibacterial activity against 10^8 CFU/mL Staphylococcus aureus MTCC 96 by broth microdilution method; assay type: functional; how it was run: as §1
Streptococcus pyogenes = test: Antibacterial activity against 10^8 CFU/mL Streptococcus pyogenes MTCC 442 by broth microdilution method; assay type: functional; how it was run: as §1
[1] = tested on: Mycobacterium tuberculosis; test: Antituberculosis activity against 5 x 10^4 inoculum per tube Mycobacterium tuberculosis H37Rv assessed as growth inhibition at 500 ug/mL incubated for 24 hrs measured after 28 days; assay type: functional; details: read-out: GI
How it was run: (§2)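 Conventional Lowenstein-Jensen method. Compound dilutions were made from a DMSO stock and added to liquid L-J medium, which was sterilized by inspissation. Tubes were incubated 24 h at 37 °C, then streaked with H37Rv (5 × 10⁴ bacilli per tube) harvested into 0.85% saline. Growth was checked at 12, 22 and 28 days at 37 °C against medium-only controls. MIC was the concentration giving no colonies or <20 colonies.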

Aspergillus clavatus = test: Antifungal activity against 10^8 CFU/mL Aspergillus clavatus MTCC 1323 by broth microdilution method; assay type: functional
How it was run: (§3)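 Fungal MTCC cultures came from IMTECH Chandigarh. Mueller-Hinton broth served as growth and dilution medium, with DMSO as diluent. Inoculum was set to 10⁸ CFU/mL by turbidity. Serial dilutions from a 2000 stock gave a primary screen at 500, 250 and 125, followed by a secondary dilution series for actives. MIC was the lowest concentration inhibiting growth.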

[2] = tested on: Mycobacterium tuberculosis; test: Antituberculosis activity against 5 x 10^4 inoculum per tube Mycobacterium tuberculosis H37Rv after 24 hrs by Lowenstein-Jensen method; assay type: functional; how it was run: as §2
Aspergillus niger = test: Antifungal activity against 10^8 CFU/mL Aspergillus niger MTCC 282 by broth microdilution method; assay type: functional; how it was run: as §3
Candida albicans = test: Antifungal activity against 10^8 CFU/mL Candida albicans MTCC 227 by broth microdilution method; assay type: functional; how it was run: as §3
[3] = tested on: Mycobacterium tuberculosis; test: Antituberculosis activity against 5 x 10^4 bacilli per tube Mycobacterium tuberculosis H37Rv assessed as growth inhibition at 50 ug/mL incubated for 24 hrs measured after 28 days; assay type: functional; details: read-out: GI; how it was run: as §2
[4] = tested on: Mycobacterium tuberculosis; test: Antituberculosis activity against 5 x 10^4 bacilli per tube Mycobacterium tuberculosis H37Rv assessed as growth inhibition at 100 ug/mL incubated for 24 hrs measured after 28 days; assay type: functional; details: read-out: GI; how it was run: as §2
[5] = tested on: Mycobacterium tuberculosis; test: Antituberculosis activity against 5 x 10^4 bacilli per tube Mycobacterium tuberculosis H37Rv assessed as growth inhibition at 1000 ug/mL incubated for 24 hrs measured after 28 days; assay type: functional; details: read-out: GI; how it was run: as §2
[6] = tested on: Mycobacterium tuberculosis; test: Antituberculosis activity against 5 x 10^4 bacilli per tube Mycobacterium tuberculosis H37Rv assessed as growth inhibition at 62.5 ug/mL incubated for 24 hrs measured after 28 days; assay type: functional; details: read-out: GI; how it was run: as §2

Row | SMILES | MIC99 (Bacillus subtilis) [µg/mL] | MIC99 (Klebsiella pneumoniae) [µg/mL] | MIC99 (Pseudomonas aeruginosa) [µg/mL] | MIC99 (Salmonella typhi) [µg/mL] | MIC99 (Escherichia coli) [µg/mL] | MIC99 (Staphylococcus aureus) [µg/mL] | MIC99 (Streptococcus pyogenes) [µg/mL] | inhibition of growth at 500 µg/mL [1] [%] | MIC (Aspergillus clavatus) [µg/mL] | MIC [2] [µg/mL] | MIC (Aspergillus niger) [µg/mL] | MIC (Candida albicans) [µg/mL] | inhibition of growth at 50 µg/mL [3] [%] | inhibition of growth at 100 µg/mL [4] [%] | inhibition of growth at 1000 µg/mL [5] [%] | inhibition of growth at 62.5 µg/mL [6] [%]
1 | O=C(O)c1cn(C2CC2)c2cc(N3CCNCC3)c(F)cc2c1=O [CIPROFLOXACIN] | 50 (≈ 151 µM) | 25 (≈ 75.4 µM) | 25 (≈ 75.4 µM) | 25 (≈ 75.4 µM) | 25 (≈ 75.4 µM) | 50 (≈ 151 µM) | 50 (≈ 151 µM) | – | – | – | – | – | – | – | – | –
2 | CC1=C(c2nnc(/N=C3\C(=O)Nc4ccccc43)s2)C(c2ccccc2)NC(=S)N1 (configuration not stated) | 200 (≈ 462 µM) | 200 (≈ 462 µM) | 200 (≈ 462 µM) | 200 (≈ 462 µM) | 500 (≈ 1160 µM) | 200 (≈ 462 µM) | 200 (≈ 462 µM) | 98 | 500 (≈ 1160 µM) | 500 (≈ 1160 µM) | 500 (≈ 1160 µM) | > 1000 | – | – | – | –
3 | CC1=C(c2nnc(/N=C3\C(=O)Nc4ccc(F)cc43)s2)C(c2ccccc2)NC(=O)N1 (configuration not stated) | 100 (≈ 230 µM) | 100 (≈ 230 µM) | 62.5 (≈ 144 µM) | 100 (≈ 230 µM) | 100 (≈ 230 µM) | 62.5 (≈ 144 µM) | 100 (≈ 230 µM) | – | 200 (≈ 460 µM) | 50 (≈ 115 µM) | 100 (≈ 230 µM) | 100 (≈ 230 µM) | 99 | – | – | –
4 | CC1=C(c2nnc(/N=C3\C(=O)Nc4ccc(Cl)cc43)s2)C(c2ccccc2)NC(=O)N1 (configuration not stated) | 200 (≈ 444 µM) | 200 (≈ 444 µM) | 200 (≈ 444 µM) | 200 (≈ 444 µM) | 100 (≈ 222 µM) | 200 (≈ 444 µM) | 200 (≈ 444 µM) | – | 500 (≈ 1110 µM) | 100 (≈ 222 µM) | 500 (≈ 1110 µM) | > 1000 | – | 98 | – | –
5 | CC1=C(c2nnc(/N=C3\C(=O)Nc4ccc(I)cc43)s2)C(c2ccccc2)NC(=S)N1 (configuration not stated) | 200 (≈ 358 µM) | 200 (≈ 358 µM) | 250 (≈ 448 µM) | 250 (≈ 448 µM) | 250 (≈ 448 µM) | 200 (≈ 358 µM) | 200 (≈ 358 µM) | – | > 1000 | 1000 (≈ 1790 µM) | > 1000 | > 1000 | – | – | 98 | –
6 | CC1=C(c2nnc(/N=C3\C(=O)Nc4ccc(Cl)cc43)s2)C(c2ccccc2)NC(=S)N1 (configuration not stated) | 100 (≈ 214 µM) | 200 (≈ 428 µM) | 100 (≈ 214 µM) | 200 (≈ 428 µM) | 200 (≈ 428 µM) | 200 (≈ 428 µM) | 200 (≈ 428 µM) | – | 500 (≈ 1070 µM) | 62.5 (≈ 134 µM) | 500 (≈ 1070 µM) | 500 (≈ 1070 µM) | – | – | – | 99

From ChEMBL document CHEMBL1833842, “1,3-Dihydro-2H-indol-2-ones derivatives: design, synthesis, in vitro antibacterial, antifungal and antitubercular study” (2011)
